# Assay outcomes as filed in PubChem BioAssay.
# EBI2 block: EBI2 (human) antagonism; P32249; EBI2 beta-arrestin recruitment, luminescence, 7a,25-OHC stimulated; inhibition, % at 5 µM; 360,000 compounds, 0.81% hits; AID 651636; in the data active = inhibition above about 38%;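 note: enzyme fragment complementation signal reports receptor beta-arrestin coupling in cells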
# CCR6 antag: CCR6 (human) receptor antagonism. CHO-K1 CCR6 PathHunter beta-arrestin, luminescence, CCL20-stimulated. inhibition, % at 20 µM. 340,000 compounds, 0.49% hits. AID 493098;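 active = compounds whose inhibition of the agonist-driven luminescence signal at 20 µM reaches about 50%, limit read from the data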;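 note: cells stimulated with CCL20 at 14 nM final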
# CXCR6 block: inhibitors of human CXCR6 receptor; AID 602244; 360,000 compounds, 0.36% hits; inhibition, % at 20 µM; CHO-K1 PathHunter CXCR6 beta-arrestin, luminescence; in the data active = inhibition above about 34%, passing the limit was not always enough;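 note: antagonist mode with CXCL16 agonist at 10 nM final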
# Target sequence (O00574 whole entry, looked up): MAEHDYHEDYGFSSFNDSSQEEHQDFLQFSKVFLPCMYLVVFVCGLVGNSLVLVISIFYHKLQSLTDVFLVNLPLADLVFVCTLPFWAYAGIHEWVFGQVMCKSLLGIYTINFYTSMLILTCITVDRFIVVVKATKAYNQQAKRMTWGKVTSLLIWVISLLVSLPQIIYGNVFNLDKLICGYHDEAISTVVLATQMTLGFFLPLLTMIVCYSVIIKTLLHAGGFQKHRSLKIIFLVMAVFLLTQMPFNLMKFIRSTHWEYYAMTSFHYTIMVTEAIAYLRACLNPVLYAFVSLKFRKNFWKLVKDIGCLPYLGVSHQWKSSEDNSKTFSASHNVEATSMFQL
# m5-HT2A agonist: mouse HTR2A agonism via beta-arrestin recruitment. AID 624169. activation, % at 7.6 µM. CHO-K1 mHTR2A beta-arrestin complementation, luminescence; percent of 30 µM serotonin response. 360,000 compounds, 0.66% hits;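 active = activation above a run cutoff, the mean activation of all tested compounds plus 3 SD, cut at about 14% in these data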
# APJ agonist: activates the human apelin receptor APJ; CHO-K1 APJ PathHunter beta-arrestin, luminescence; 0% DMSO wells, 100% apelin; activation, % at 20 µM; 330,000 compounds, 0.11% hits; AID 2520;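 active = activation more than six SD over the plate average, tested at 20 µM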
#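 Incubation: overnight seeding, 90 min compound at 25 °C, 1 h detection; test system: PathHunter CHO-K1 APJ (AGTRL-1) beta-arrestin reporter cells; amount: 1000 cells/well; doses: one dose, 20 µM compound, 1% DMSO; measured by: beta-gal luminescence; measure: agonist-driven arrestin binding to APJ; benchmarks: negative DMSO alone, positive Apelin-13 at 10 nM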
# APJ antagonist: antagonists of human APJ apelin receptor; 330,000 compounds, 0.32% hits; inhibition, % at 20 µM; CHO-K1 APJ beta-arrestin complementation, luminescence; P35414;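 active = inhibition above about 40% at 20 µM, limit read from the data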;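 note: cells challenged with 10 nM apelin-13 agonist together with compound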
# Hits are given with their value; . = inactive; / = no result shown; ! = a repeat was not active. A selection: hits, their analogues and other compounds. The true share with any hit is near 2.1%.
SMILES,EBI2 block,CCR6 antag,CXCR6 block,m5-HT2A agonist,APJ agonist,APJ antagonist
Cc1ccc(NC2=C/C(=N\S(=O)(=O)c3cccs3)c3ccccc3C2=O)c(C)c1,.,59,.,.,.,.
Cc1ccccc1Cn1c(=O)n(-c2ccccc2)c(=O)c2ccc(C(=O)NCc3ccco3)cc21,.,/,.,.,.,.
O=C(O)C1C2CCC(C2)C1C(=O)NCCc1ccc(F)cc1 (stereo not given),.,.,.,.,.,.
O=C(Nc1ccc(S(=O)(=O)Nc2ccnn2-c2ccccc2)cc1)C(F)(F)F,.,.,.,.,.,.
CC1=C(C(=O)N2CCOCC2)CC(CC(=O)NC(c2ccccc2)c2ccccc2)C(=O)N1CCCN1CCCC1=O (stereo not given),.,/,.,.,/,/
COc1ccc(CC(=O)Nc2cccc(-c3nnc(-c4cccc(C)c4)o3)c2)cc1OC,.,.,.,.,24,.
Cc1ccc(C)c(NC(=S)/C(=C(\[O-])c2ccc(OC(F)F)cc2)[n+]2ccccc2)c1,.,.,.,.,.,.
CC1CCCCN1C(=O)CSc1nnc(-c2ccccc2F)o1 (stereo not given),.,.,.,.,.,.
O=C(C1=C[C@@H](c2csc3ccccc23)C[C@@H](OCCCCO)O1)N1CCN(Cc2ccc3c(c2)OCO3)CC1,.,.,.,35,.,.
Cc1csc2ncnc(N3CCN(C(=S)Nc4ccc(C(F)(F)F)cc4)CC3)c12,.,.,.,.,.,.
Cc1cccc(C2(c3cccc(C)c3)CC2C(=O)Nc2ccc([N+](=O)[O-])cc2O)c1 (stereo not given),.,57.9,.,.,.,.
CCOC(=O)C1CCN(Cc2ccc(O)c3ncccc23)CC1,45.1,.,.,.,.,.
CCC(=O)NC(c1ccc(C)cc1)c1cc([N+](=O)[O-])c2cccnc2c1O (stereo not given),.,.,51,.,/,/
CCO[C@@H]1OC(C(=O)N2CCOCC2)=C[C@H](c2ccc(Br)cc2)[C@H]1CCCO,.,.,.,18,.,.
O=C(Nc1c(C(=O)N2CCOCC2)cnn1-c1ccccc1)c1ccc(F)cc1,.,.,.,15,.,.
CCOC(=O)CNC(=O)CSc1nnc(-c2ccc(OC)cc2)n1CC,.,.,.,.,.,.
NC(N)=N/N=C(\N=Nc1ccccc1)c1cccc2cccnc12,.,.,.,.,/,/
CC(C)(C)C(=O)/C(=C\c1ccc([N+](=O)[O-])cc1)n1cncn1,/,/,/,/,.,70
O=[N+]([O-])c1cccc(/C=N\N=C2c3ccccc3-c3ccccc32)c1O,.,69,43,.,.,54
Oc1ccccc1/C=N/NC(=S)NC1CC2C=CC1C2 (stereo not given),.,.,.,.,.,.
Cc1ccc2c(c1)C=CC(C#N)N2C(=O)Oc1ccccc1 (stereo not given),.,/,.,.,/,/
O=C1NC[C@H](c2ccccc2)OC(=O)[C@H](Cc2ccc(F)cc2)CC/C=C/C[C@H]1CC(=O)N(CCO)Cc1ccccc1,.,.,48,.,/,/
CCCn1c(N)c(Sc2ccccc2)c(=O)n(CCC)c1=O,.,.,.,18.3,.,.
C=C(CN(C)C)C(=O)c1ccc2c(c1)OCO2,.,109,91,.,/,/
NC(=O)CC(NC(=O)c1ccccc1)c1ccc(NC2CCC2)c([N+](=O)[O-])c1 (stereo not given),.,.,.,.,.,.
SMILES,EBI2 block,CCR6 antag,CXCR6 block,m5-HT2A agonist,APJ agonist,APJ antagonist
CC1=C(C(=O)Nc2cccc([N+](=O)[O-])c2)C2(CCC(C)CC2)OC1=O (stereo not given),.,.,.,.,.,.
O=C(C[n+]1cn(C(F)F)c2ccccc21)c1ccc(OC(F)F)cc1,.,.,.,.,18,.
O=C(O)c1cccc2c1/C(=N/Nc1ccc([N+](=O)[O-])cc1[N+](=O)[O-])c1ccccc1-2,.,52.6,.,.,.,.
c1ccc(Cc2nnc(N3CCCCC3)c3ccccc23)cc1,.,.,.,.,.,.
COc1cc2nc(CN3CCN(C(c4ccccc4)c4ccccc4)CC3)[nH]c(=O)c2cc1OC,/,/,/,/,.,.
O=C(Nc1ccccc1N1CCOCC1)c1ccccc1[N+](=O)[O-],.,.,.,.,.,.
O=C(c1ccc2c(=O)n3c(nc2c1)CCCCC3)N1CCN(c2ccc([N+](=O)[O-])cc2)CC1,.,.,.,.,.,.
COc1ccc(C(C#N)N2N=C(C)CC2(C)C)cc1OC (stereo not given),.,.,.,.,.,.
O=C1C=CC(=O)N1CCCCCCN1C(=O)C=CC1=O,/,104,/,/,/,/
COc1ccc(NC(=O)CN2CCCCC2)c([N+](=O)[O-])c1,.,.,.,16,.,.
COc1ccc(NC(=O)c2cc(-c3ccc(F)cc3OC(C)C)n[nH]2)cn1,.,/,.,.,/,/
C/C(CCC12CC3CC(CC(C3)C1)C2)=N\NC(N)=S,.,57.1,.,.,.,.
CC(C)Cc1nc2oc3c(N4CCN(CCO)CC4)ncnc3c2c2c1CCCC2,51.2,.,.,.,.,.
COCCN=c1scc(-c2ccc3c(c2)NC(=O)CO3)n1/N=C(\C)c1ccc(O)cc1,.,/,55.7,.,.,.
O=C(NC(=S)N1CCN(c2ccc(Cl)cc2[N+](=O)[O-])CC1)c1cccs1,.,/,43,.,/,/
O=C1NC(=S)SC1=C1CCCCCC1,.,51.0,.,.,.,.
CCN1C(=O)/C(=C/C=C2\C=CN(CC)c3ccccc32)SC1=S,.,53.1,.,.,/,/
Cc1ccc(C(=O)NNC(=S)NC(=O)c2ccco2)cc1,.,.,.,.,.,.
CC(C)(C)c1ccc(S(=O)(=O)/N=C2\C=C(NS(=O)(=O)c3ccccc3)C(=O)c3ccccc32)cc1,.,50,.,.,.,.
COc1ccc(-c2csc(N3C(=N)SCC3=O)n2)cc1,.,55.8,.,.,.,.
Cc1ccc(Cc2cnc(NC(=O)/C(C#N)=C/c3ccc(-c4ccc([N+](=O)[O-])cc4)o3)s2)cc1,.,59,.,.,.,.
COc1ccc(CCNC(=O)C2CC(c3ccc(C(F)(F)F)cc3)=NO2)cc1 (stereo not given),.,.,.,.,.,.
Clc1ccc(Sc2cc(N3CCOCC3)nc(-c3ccccc3)n2)cc1,.,.,.,.,.,.
CN(c1cccc(NC(=O)CN2C(=O)c3ccccc3S2(=O)=O)c1)S(C)(=O)=O,.,.,.,.,.,.
CC1=NN(C(N)=S)C(=O)C1N=Nc1c(Cl)cc([N+](=O)[O-])cc1Cl (stereo not given),.,57,40,.,.,.
